Among the data in ChEMBL document CHEMBL4513216, “Probing the Open Global Health Chemical Diversity Library for Multistage-Active Starting Points for Next-Generation Antimalarials” (ACS Infect Dis, 2020) are cytotoxicity values, retold here.

This data set is described as follows: Toxicity liver stage against HepG2, at 10uM. In kind it is cell-based. Also on record: test concentration 10 uM, cell line HepG2-A16-CD81EGFP. The settings on record: human, HepG2-A16-CD81EGFP cells; read-out: INHIBITION
An outline of the steps:
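Uninfected HepG2-A16-CD81EGFP cells, 3 × 10^3 per well, 1536-well, plated on prespotted compound at 10 μM final, parasite-free screening media added to match infected plates; puromycin 10 μM positive, DMSO 0.5% negative; run in parallel with 48 h PbLuc assay at 37 °C, 5% CO2; viability by CellTiter-Glo luminescence, normalized to controls.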
In the case of `N#Cc1cccc(NC(=O)N(CC(F)F)C2CC2)c1`, the cytotoxicity at 10 µM is -16.1%.

In the case of `CC(C)(CN1CCC2(CCCNC2)C1)N1CCOCC1` (stereo not drawn), the cytotoxicity at 10 µM is -141%.

For `c1ccc(-n2nnnc2NCc2ccc3c(c2)OCO3)cc1`, the cytotoxicity at 10 µM is 29.5%.

Take `COC(=O)CC(c1cccs1)c1oc(C)cc(=O)c1O` (stereo not drawn): the cytotoxicity at 10 µM was 2.99%.

On to `Cc1cc(N2CCN(Cc3ccccc3)CC(O)C2)cc(C)n1` (stereo not drawn), for which the cytotoxicity at 10 µM was -17.4%.

On to `O=C(CCOc1ccccc1F)N1CCCCC1Cn1cccn1` (stereo not drawn), for which the cytotoxicity at 10 µM was -4.47%.

Turning to `CN1CCC(c2cc(C(F)(F)F)n3ccnc3n2)CC1`, the cytotoxicity at 10 µM is -9.6%.

For the compound `CN(C)S(=O)(=O)N1CCCC(c2cccc(Cc3ccccc3)n2)C1` (stereo not drawn), the cytotoxicity at 10 µM is 20.5%.

In the case of `Cn1cc(C(=O)CC2CCCN2C(=O)c2coc3ccccc23)cn1` (stereo not drawn), the cytotoxicity at 10 µM was -0.65%.

Turning to `COc1ccccc1CNC(Cc1cccs1)c1nc(C)cs1` (stereo not drawn), the cytotoxicity at 10 µM was -6.12%.

For the compound `O=C(Nc1ccccc1Cl)N1CCN(CC2CC2)[C@@H]2CS(=O)(=O)C[C@@H]21`, the cytotoxicity at 10 µM is 2.72%.

Turning to `COc1ccc2c(c1)CCCN(CC(=O)NCC1CCCO1)C2` (stereo not drawn), the cytotoxicity at 10 µM is -12%.

For the compound `O=C(CCN1CCCC1c1cccc(F)c1)N1CCc2sccc2C1` (stereo not drawn), the cytotoxicity at 10 µM was -10.7%.

As for `O=C(NC1CC(=O)N(C2Cc3ccccc3C2)C1)c1cnccn1` (stereo not drawn), the cytotoxicity at 10 µM was determined as 0.661%.

As for `Cc1cc(C)n(CC2CCCCN2C(=O)CCc2ccncc2)n1` (stereo not drawn), the cytotoxicity at 10 µM was determined as 2.1%.

For the compound `O=C(O)c1cnc2c(cnn2C2CCCC2)c1`, the cytotoxicity at 10 µM is -8.23%.

Turning to `Cc1ccc(C)c(Sc2nccn(C)c2=O)c1`, the cytotoxicity at 10 µM was 6.43%.

For `Cc1[nH]ccc1C(=O)N1C[C@@H]2CC[C@H]1CN(S(=O)(=O)N(C)C)C2`, the cytotoxicity at 10 µM was 11.8%.

On to `CCOc1cc(CNCc2cnc(C)cn2)c(Cl)cc1OC(C)C`, for which the cytotoxicity at 10 µM was 4.86%.

For `Cc1cc(CNS(C)(=O)=O)ccc1N(C)C`, the cytotoxicity at 10 µM is -11.5%.

On to `Cc1nsc(N2CCN(C(=O)Nc3cccc(F)c3)CC2)n1`, for which the cytotoxicity at 10 µM was -18.3%.

Take `Cc1ccccc1OCC1CCCN(C(=O)CN(C)C2CCNCC2)C1` (stereo not drawn): the cytotoxicity at 10 µM was -5.54%.

For the compound `CCc1cnc(N2CC3(CCN(S(=O)(=O)C4CC4)C3)C2)nc1`, the cytotoxicity at 10 µM is -109%.

As to `Cn1c(SCC(O)COCc2ccc(Cl)cc2)nnc1C1CC1` (stereo not drawn), the cytotoxicity at 10 µM worked out at 14%.

`Cc1ccsc1[C@@H]1CCN(C(=O)CCC(=O)c2ccccc2)C[C@H]1O`: the cytotoxicity at 10 µM turned out to be 3.52%.

In the case of `CCn1cc2c(n1)CN(S(=O)(=O)c1ccc(C)cc1)CC2COC` (stereo not drawn), the cytotoxicity at 10 µM worked out at 5.77%.

With `COc1ccc(Cl)cc1NCc1nc2[nH]c(C)c(C)c(=O)n2n1`, the cytotoxicity at 10 µM was determined as 0.308%.

As to `Cc1cc2[nH]c(O)nc2cc1NCc1ccccc1`, the cytotoxicity at 10 µM worked out at 16%.

Turning to `Cc1cc(NC(=O)NCC(O)COc2ccccc2)n(C)n1` (stereo not drawn), the cytotoxicity at 10 µM is -3.19%.

Regarding `COc1cc(CN2CCC3(CC2)[C@H](O)C[C@@H]3OCCO)ccc1F`, the cytotoxicity at 10 µM was -12.2%.

For `Cc1ccc(N2CCC(C(=O)O)(n3ccc(C(C)C)n3)CC2)nn1`, the cytotoxicity at 10 µM is -3.64%.

As to `CCOc1ccccc1C(CC(=O)N(C)c1ccccc1)NC(C)=O` (stereo not drawn), the cytotoxicity at 10 µM was -8.28%.

Take `Cc1cc2n(n1)CC(CNCc1ccc(-n3ccnc3C)nc1)CN2` (stereo not drawn): the cytotoxicity at 10 µM was -11.7%.

In the case of `CSc1ccc(C(=O)N2CCOCC2c2c(C)nn(C)c2C)o1` (stereo not drawn), the cytotoxicity at 10 µM was -2.12%.

In the case of `CC(C)CS(=O)(=O)N1CCC2(CC1)CCn1c(-c3cnn(C)c3)cnc12`, the cytotoxicity at 10 µM is -131%.

With `O=C([C@H]1CN(Cc2ccncc2)C[C@H]2OCC[C@@H]12)N1CCCCO1`, the cytotoxicity at 10 µM is 9.01%.

On to `Cc1ccccc1CNC(=O)c1ccccc1-n1cc(CN)cn1`, for which the cytotoxicity at 10 µM was -21%.

As to `c1cc(CNCc2cccc3c2OCCCO3)cc(Cn2cncn2)c1`, the cytotoxicity at 10 µM was determined as 8.1%.

Turning to `N#CC1Sc2nnc(-c3ccccc3Br)n2N=C1N` (stereo not drawn), the cytotoxicity at 10 µM was -4.81%.

As for `COc1ccc(C(=O)NCC(c2cccn2C)N2CCN(C)CC2)cc1` (stereo not drawn), the cytotoxicity at 10 µM amounted to 8.19%.

Regarding `Cc1ccc(F)c(NC(=O)CCC(=O)N(C)Cc2cc(C3CC3)[nH]n2)c1`, the cytotoxicity at 10 µM was 7.28%.

On to `CC(=O)Cn1cc(C#N)c(=O)c2cc(Br)ccc21`, for which the cytotoxicity at 10 µM is -7.06%.

In the case of `Cc1cccc2c1nc(CCO)n2-c1ccc(NS(C)(=O)=O)nc1`, the cytotoxicity at 10 µM was found to be 2.34%.

For the compound `CC1(C)Oc2ccc(NC(=O)c3ccc(=O)[nH]n3)cc2O1`, the cytotoxicity at 10 µM stood at 10.1%.

With `CN1CCCC(c2cccc(Cc3ccccc3Cl)n2)C1` (stereo not drawn), the cytotoxicity at 10 µM worked out at 1.03%.

`CCc1cnc(CNC(=O)NCCCO)s1`: the cytotoxicity at 10 µM was -5.42%.

With `Oc1ncccc1-c1nc(-c2cccc(CN3CCOCC3)c2)no1`, the cytotoxicity at 10 µM is -11.8%.

`CC(C)N(CCO)C(=O)C1CCC(=O)N(CCc2cccc(F)c2)C1` (stereo not drawn): the cytotoxicity at 10 µM was -6.95%.

As to `CCOc1ccccc1C(=O)N1CCn2c(nnc2C(F)(F)F)C1`, the cytotoxicity at 10 µM was -2.99%.

Regarding `CCCn1ccnc1CN1CCCC(CC)(CO)C1` (stereo not drawn), the cytotoxicity at 10 µM turned out to be 3.44%.

In the case of `Cc1cccnc1CC(C)N(C)C(=O)c1cccs1` (stereo not drawn), the cytotoxicity at 10 µM is -1.02%.

Turning to `O=C(c1cccs1)N1CC(Oc2ccccc2Cl)C1`, the cytotoxicity at 10 µM turned out to be 6.89%.

As to `COC(=O)c1c(Cl)c(C)nc2onc(C)c12`, the cytotoxicity at 10 µM was -0.895%.

`CCOCC(=O)Nc1ncn(Cc2cccc(Br)c2)n1`: the cytotoxicity at 10 µM is -5.53%.

In the case of `O=C(C1CCCCN1Cc1nccn1CC(F)(F)F)N1CCCC1` (stereo not drawn), the cytotoxicity at 10 µM came out at 14.2%.

`Cc1ccc(CNC(=O)NC(C)Cn2cccn2)cn1` (stereo not drawn): the cytotoxicity at 10 µM is -11.2%.

Regarding `CN(C)C(=O)CN1CCCC(c2nccnc2-c2cccc(Cl)c2)C1` (stereo not drawn), the cytotoxicity at 10 µM was 4.21%.

Regarding `CCOCc1ccccc1NC(=O)NC1CCN(c2ccccc2)C1` (stereo not drawn), the cytotoxicity at 10 µM is -6.31%.

With `Cc1cc(C)n(Cc2cccc(C(=O)NCCSCC(C)(C)O)c2)n1`, the cytotoxicity at 10 µM is -6.93%.

With `Cc1nc(CNCc2ccc(OC34CCCN(CC3)C4)cc2)n[nH]1` (stereo not drawn), the cytotoxicity at 10 µM came to 1.01%.

Regarding `CC1CCN(c2ccc(=O)n(CC(=O)N(C)Cc3ccccc3)n2)CC1`, the cytotoxicity at 10 µM is 4.84%.

As for `Cc1nc(C(C)C)sc1C(C)N(C)C(=O)c1ccc(=O)n(C)n1` (stereo not drawn), the cytotoxicity at 10 µM is -1.94%.

Take `CN(C)C(=O)[C@@H]1CCO[C@@H]2CCN(Cc3ccccc3)C[C@@H]21`: the cytotoxicity at 10 µM was -12.1%.

For the compound `O=C(c1ccc2nncn2c1)N1CCSC2(CCCCC2)C1`, the cytotoxicity at 10 µM was -5.32%.

Consider `COC1COC2(CCN(Cc3ccco3)CC2)C1` (stereo not drawn), for which the cytotoxicity at 10 µM turned out to be 8.62%.

As for `OC1CCN(CCCn2ccnc2-c2c[nH]cn2)CC1`, the cytotoxicity at 10 µM is -1.57%.

On to `CN(CCNC(=O)NCc1ccncc1)C1CCCC1`, for which the cytotoxicity at 10 µM is -2.95%.

For `O=C(NCCc1ccc(Cl)cc1)c1coc(CN2CCOCC2)c1`, the cytotoxicity at 10 µM came to 0.383%.

As to `c1ccc(-n2cc(CN3CCCC3Cn3cccn3)nn2)cc1` (stereo not drawn), the cytotoxicity at 10 µM was found to be 0.207%.

In the case of `O=C1NC2(CCN(Cc3cccnc3)CC2)CC1c1cccnc1` (stereo not drawn), the cytotoxicity at 10 µM was 3.14%.

For the compound `CNC(=O)[C@H]1C[C@@H]2CN(S(=O)(=O)c3cccc(F)c3)C[C@@H]2N1C`, the cytotoxicity at 10 µM is -4.94%.

With `O=c1c2cc3c(cc2nnn1Cc1ccccc1Cl)OCCO3`, the cytotoxicity at 10 µM stood at 9.32%.

Regarding `N#Cc1ccc(N2CCCN(CC(N)=O)CC2)cc1`, the cytotoxicity at 10 µM was 3.11%.

Consider `COC(=O)CNC(=O)CSCc1nc(O)c2cc(C)sc2n1`, for which the cytotoxicity at 10 µM came to 1.45%.

With `COc1ccnc(CN2CCCC(CCc3ccc(F)cc3)C2)c1OC` (stereo not drawn), the cytotoxicity at 10 µM was 50.4%.

On to `CC(=O)N1CCCC(c2ccc(Br)cn2)C1` (stereo not drawn), for which the cytotoxicity at 10 µM was -24.1%.

Consider `COc1cnc(CN2CCN(CC(C)C)C(=O)C2C)cc1O` (stereo not drawn), for which the cytotoxicity at 10 µM stood at 3.28%.

In the case of `O=C(c1cscn1)N1CCC2(CCCN(CCOc3ccccc3)C2)C1` (stereo not drawn), the cytotoxicity at 10 µM worked out at 1.38%.

`CCc1n[nH]c(C2CN(C(=O)c3cnc(C)s3)CCO2)n1` (stereo not drawn): the cytotoxicity at 10 µM was -6.64%.

On to `Cc1ccc(OC2(C(=O)O)CCN(C(=O)CCc3ccco3)CC2)cn1`, for which the cytotoxicity at 10 µM came to 1.33%.

Turning to `CCC1CN(C(=O)Nc2cnc3c(cnn3C(C)C)c2)CCO1` (stereo not drawn), the cytotoxicity at 10 µM was -9.46%.

Regarding `CCO[C@@H]1CC[C@H]2[C@H]1OCCN2Cc1ccc(F)cc1`, the cytotoxicity at 10 µM stood at 10.3%.

Turning to `CN(CC1CN(Cc2cn3ccsc3n2)CCO1)c1cccnn1` (stereo not drawn), the cytotoxicity at 10 µM stood at 4.55%.

`CN(C(=O)CN1CCCC1Cc1ccccc1)c1ccccc1` (stereo not drawn): the cytotoxicity at 10 µM was determined as 17.8%.

`CN(Cc1cc(Br)cn1C)C(=O)Cc1cccnc1`: the cytotoxicity at 10 µM was -4.18%.

Take `Cc1ccc(Cc2cnc(NC(=O)C3CNC(=O)N3)s2)cc1F` (stereo not drawn): the cytotoxicity at 10 µM was found to be 1.11%.

On to `COc1cccc(CC2CCCN2CCCC#N)c1` (stereo not drawn), for which the cytotoxicity at 10 µM is -43.7%.

With `Cc1nc(C)n(CCC(=O)N2CCc3ncc(Cl)cc3C2)n1`, the cytotoxicity at 10 µM was determined as 2.67%.

Regarding `CN(C)CCN1CCCC12CCN(C(=O)c1ccco1)CC2`, the cytotoxicity at 10 µM is 1.49%.

Regarding `Cc1cc(C)c2c(c1)C1(CC(=O)Nc3c1cnn3C(C)C)C(=O)N2` (stereo not drawn), the cytotoxicity at 10 µM was -2.51%.

In the case of `Cc1cc(C(=O)N2CCN(C(=O)Cc3ccccn3)CC2)c(C)s1`, the cytotoxicity at 10 µM was 6.18%.

On to `Cc1noc(CCCC(=O)N(CCC(=O)O)Cc2ccc(F)c(F)c2)n1`, for which the cytotoxicity at 10 µM is -11.3%.

As to `Cc1ccc(NC2CCN(C(=O)c3sccc3C3CC3)CC2)nn1`, the cytotoxicity at 10 µM is -4.51%.

For `Cc1nccn1C1CCCN(C(=O)COCC2CC2)C1` (stereo not drawn), the cytotoxicity at 10 µM was -11.7%.

In the case of `CC(=O)N1CCn2c(COCc3csc(C)n3)cnc2C1C` (stereo not drawn), the cytotoxicity at 10 µM was -12.5%.

For `CCn1cc(-c2cc(C(F)(F)F)n(CCCN)n2)cn1`, the cytotoxicity at 10 µM is -7.86%.

Take `CCNC(=O)[C@@H]1C[C@H](N)CN1Cc1ccc(Sc2ccc(C)cc2)o1`: the cytotoxicity at 10 µM was -48.3%.

With `O=C(CCNC(=O)N1CCC(c2ccccc2)C1)N1CCCCC1` (stereo not drawn), the cytotoxicity at 10 µM was -3.41%.
